Data on two compounds can be found in ChEMBL document CHEMBL1221394, “Anti-AIDS agents 79. Design, synthesis, molecular modeling and structure-activity relationships of novel dicamphanoyl-2',2'-dimethyldihydropyranochromone (DCP) analogs as potent anti-HIV agents” (Bioorg Med Chem, 2010).

Series [1] is described as follows: Cytotoxicity against human TZM-b1 cells. The series is classed as cell-based. An outline of the steps:
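Cytotoxicity in TZM-bl cells read with the CytoTox-Glo luminescent assay, run according to the kit instructions.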

A short description of series [2]: Therapeutic index, ratio of IC50 for human TZM-b1 cells to EC50 for HIV1 RTMDR1. Format: cell-based. The conditions noted are these: read-out: TI. An outline of the steps:
(§1)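 Cytotoxicity was measured with the CytoTox-Glo kit following the manufacturer's instructions. Antiviral EC50 came from the single-round TZM-bl luciferase assay: 200 TCID50 virus, eight 4-fold sample dilutions, 48 h, and 50% RLU reduction versus virus control after background subtraction.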

Series [3] can be described thus: Solubility of the compound in water after 1 hr. The series is classed as physicochemical. The conditions noted are these: HPLC grade water, 1 h. An outline of the steps:
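Excess solid compound was added to HPLC-grade water and sonicated in an ultrasonic bath at room temperature for 1 h. Undissolved solid was removed with a PTFE syringe filter. Dissolved concentration was quantified by HPLC on a C18 column (2.1 mm × 100 mm) at a flow rate of 200 μL/min.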

Series [4] is described as follows: Therapeutic index, ratio of CC50 for human H9 cells to EC50 for HIV1. Format: cell-based. To be noted: read-out: TI.
For series [5], the system named is Human immunodeficiency virus 1. Description: Antiviral activity against wild type HIV1 NL4-3 in human TZM-b1 cells after 48 hrs by luciferase reporter gene assay. Format: functional, organism-based. The conditions noted are these: Human immunodeficiency virus 1, NL4-3, TZM-b1, 48 h. The method in brief:
(§2)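 Single-round infection of TZM-bl cells with 200 TCID50 virus mixed with test sample at eight 4-fold serial dilutions. Incubated 48 h, then luciferase reagent was added and luminescence read. IC50 is the concentration giving 50% reduction in RLU versus virus-control wells, after subtracting background RLU.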
(A reporter such as luciferase makes a cellular process visible.)

Series [6] in a line: Therapeutic index, ratio of CC50 for human H9 cells to EC50 for HIV1 RTMDR1. The series is classed as cell-based. The conditions noted are these: read-out: TI.
For series [7], the system named is Human immunodeficiency virus 1. Kind of series: Antiviral activity against HIV1 infected in human H9 cells. The series is classed as functional, organism-based. The conditions noted are these: Human immunodeficiency virus 1, H9.
For series [8], the system named is Human immunodeficiency virus 1. Kind of series: Antiviral activity against HIV1 RTMDR1 in human TZM-b1 cells after 48 hrs by luciferase reporter gene assay. The series is classed as functional, organism-based. The conditions noted are these: Human immunodeficiency virus 1, RTMDR1, TZM-b1, 48 h. The method in brief: as §2
A short description of series [9]: Therapeutic index, ratio of IC50 for human TZM-b1 cells to EC50 for HIV1 NL4-3. To be noted: read-out: TI. The series is classed as cell-based. The method in brief:
as §1

The subject of series [10] is Human immunodeficiency virus 1. Kind of series: Antiviral activity against HIV1 RTMDR1 in human MT4 cells. Format: functional, organism-based. To be noted: Human immunodeficiency virus 1, RTMDR1, MT4.
Series [11] concerns Human immunodeficiency virus 1. Kind of series: Antiviral activity against HIV1 3B infected in human H9 cells. Format: functional, organism-based. The conditions noted are these: Human immunodeficiency virus 1, 3B.
Series [12] can be described thus: Therapeutic index, ratio of CC50 for human H9 cells to EC50 for HIV1 3B. Format: cell-based. To be noted: read-out: TI.

Molecules are shown by their SMILES.

What is called IC50 is the midpoint of a concentration-inhibition curve. A high value points to weaker potency. One may read the solubility as the dissolved amount per volume that the medium holds. Low readings indicate a poorly soluble substance, high ones a readily soluble substance. As a reminder, the EC50 is the concentration that produces a half-maximal response. Take `CCc1cc(=O)c2ccc3c(c2o1)[C@@H](OC(=O)[C@@]12CC[C@@](C)(C(=O)O1)C2(C)C)[C@@H](OC(=O)[C@@]12CC[C@@](C)(C(=O)O1)C2(C)C)C(C)(C)O3`: the IC50 in series [1] was 6600 nM. Besides, the selectivity ratio in series [2] was found to be 60; in series [4], 94; in [6], 60; in series [9], 94. Besides, in [3], the solubility is less than 0.9 µg/mL. In addition, the EC50 in [5] is 70 nM; in series [7] it was 70 nM; in [8], 110 nM; in [10], 110 nM.
Compound `Cc1cc(=O)oc2c3c(ccc12)OC(C)(C)[C@H](OC(=O)[C@@]12CC[C@@](C)(C(=O)O1)C2(C)C)[C@@H]3OC(=O)[C@@]12CC[C@@](C)(C(=O)O1)C2(C)C` showed an EC50 in [11] of 5.9 nM. Besides, in [12], the selectivity ratio is 6660.
